# According to ChEMBL document CHEMBL4364339, “Systematically Mitigating the p38α Activity of Triazole-based BET Inhibitors” (ACS Med Chem Lett, 2019):
# Activity calls are given as the source filed them. The calls are words filed in the database; no cut-off is given here.
# Experiments:
# [1] = target: Mitogen-activated protein kinase 14 (Homo sapiens, UniProt Q16539); assay: Binding affinity to wild-type human full length p38-alpha (M1 to S360 residues) expressed in bacterial expression system by Kinomescan method
# Method in brief: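 Kd for p38α from KINOMEscan binding; mean and standard error of two independent trials.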
# [2] = target: T1, Bromodomain-containing protein 4 (Homo sapiens, UniProt O60885); assay: Inhibition of BRD4 bromodomain 1 (unknown origin) expressed in Escherichia coli Bl21(DE3)-pRARE cells by fluorescence anisotropy
# Method in brief: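 BRD4-D1 ligand displacement read by fluorescence anisotropy, reported as IC50; mean and standard deviation of three independent trials; IC50 above 100 μM reported as >100.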
# Homo sapiens [3] = organism: Homo sapiens; assay: Selectivity ratio of compound effect on human full length p38-alpha (M1 to S360 residues) expressed in bacterial cells over compound effect on human partial length BRD4 bromodomain 1 long isoform (N44 to E168 residues) expressed in bacterial cells; type: cell-based
# MM1.S = assay: Antiproliferative activity against human MM1S cells assessed as reduction in cell viability after 69 hrs by Alamar blue assay; type: functional, cell-based
# Method in brief: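 MM.1S cell viability, read as EC50 from a nonlinear curve fit; mean ± SEM of three biological replicates, each run in three technical replicates.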
# [4] = target: T1, Bromodomain-containing protein 4; assay: Inhibition of BRD4 bromodomain 1 in human MM1S cells assessed as decrease in c-MYC expression after 6 hrs by Western blot analysis; type: cell-based
# [5] = target: T1, Bromodomain-containing protein 4; assay: Binding affinity to human partial length BRD4 bromodomain 1 long isoform (N44 to E168 residues) expressed in bacterial expression system by BROMOscan assay
# Method in brief: (§1)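 Dissociation constants from BROMOscan competition binding; mean and standard error of two independent trials.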
# [6] = target: T1, Bromodomain-containing protein 4; assay: Binding affinity to human partial length BRD4 bromodomain 2 long isoform (K333 to E460 residues) expressed in bacterial expression system by BROMOscan assay; method in brief: as §1
# [7] = target: SWI/SNF-related matrix-associated actin-dependent regulator of chromatin subfamily A member 2 (Homo sapiens, UniProt P51531); assay: Binding affinity to human partial length SMARCA2 (S1377 to Q1486 residues) expressed in bacterial expression system by BROMOscan assay; method in brief: as §1
# CREB-binding protein = CREB-binding protein (Homo sapiens, UniProt Q92793); assay: Binding affinity to human partial length CREBBP (R1081 to G1197 residues) expressed in bacterial expression system by BROMOscan assay; method in brief: as §1
# [8] = target: T1, Bromodomain-containing protein 4; assay: Inhibition of biotinylated histone H4 peptide binding to BRD4 bromodomain 1 (44 to 168 residues) (unknown origin) after 60 mins by Alphascreen method
# Homo sapiens [9] = organism: Homo sapiens; assay: Selectivity index, ratio of Kd for human full length p38-alpha (M1 to S360 residues) expressed in bacterial cells to Kd for human partial length BRD4 bromodomain 1 long isoform (N44 to E168 residues) expressed in bacterial cells; type: cell-based
# Homo sapiens [10] = organism: Homo sapiens; assay: Selectivity index, ratio of Kd for human full length p38-alpha (M1 to S360 residues) expressed in bacterial cells to Kd for human partial length BRD4 bromodomain 2 long isoform (K333 to E460 residues) expressed in bacterial cells; type: cell-based
# Sequence of Mitogen-activated protein kinase 14 (Q16539 whole entry, the tested form may be a part): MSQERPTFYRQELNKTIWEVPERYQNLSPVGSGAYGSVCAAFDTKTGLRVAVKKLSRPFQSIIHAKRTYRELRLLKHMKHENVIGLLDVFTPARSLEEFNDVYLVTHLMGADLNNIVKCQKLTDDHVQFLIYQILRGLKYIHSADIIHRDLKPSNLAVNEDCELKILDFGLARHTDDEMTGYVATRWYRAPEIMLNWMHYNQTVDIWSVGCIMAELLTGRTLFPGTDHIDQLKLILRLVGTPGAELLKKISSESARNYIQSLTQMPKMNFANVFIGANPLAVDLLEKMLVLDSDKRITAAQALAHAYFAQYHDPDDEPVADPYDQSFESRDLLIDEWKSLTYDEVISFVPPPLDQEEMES
# Sequence of CREB-binding protein (Q92793 whole entry, the tested form may be a part): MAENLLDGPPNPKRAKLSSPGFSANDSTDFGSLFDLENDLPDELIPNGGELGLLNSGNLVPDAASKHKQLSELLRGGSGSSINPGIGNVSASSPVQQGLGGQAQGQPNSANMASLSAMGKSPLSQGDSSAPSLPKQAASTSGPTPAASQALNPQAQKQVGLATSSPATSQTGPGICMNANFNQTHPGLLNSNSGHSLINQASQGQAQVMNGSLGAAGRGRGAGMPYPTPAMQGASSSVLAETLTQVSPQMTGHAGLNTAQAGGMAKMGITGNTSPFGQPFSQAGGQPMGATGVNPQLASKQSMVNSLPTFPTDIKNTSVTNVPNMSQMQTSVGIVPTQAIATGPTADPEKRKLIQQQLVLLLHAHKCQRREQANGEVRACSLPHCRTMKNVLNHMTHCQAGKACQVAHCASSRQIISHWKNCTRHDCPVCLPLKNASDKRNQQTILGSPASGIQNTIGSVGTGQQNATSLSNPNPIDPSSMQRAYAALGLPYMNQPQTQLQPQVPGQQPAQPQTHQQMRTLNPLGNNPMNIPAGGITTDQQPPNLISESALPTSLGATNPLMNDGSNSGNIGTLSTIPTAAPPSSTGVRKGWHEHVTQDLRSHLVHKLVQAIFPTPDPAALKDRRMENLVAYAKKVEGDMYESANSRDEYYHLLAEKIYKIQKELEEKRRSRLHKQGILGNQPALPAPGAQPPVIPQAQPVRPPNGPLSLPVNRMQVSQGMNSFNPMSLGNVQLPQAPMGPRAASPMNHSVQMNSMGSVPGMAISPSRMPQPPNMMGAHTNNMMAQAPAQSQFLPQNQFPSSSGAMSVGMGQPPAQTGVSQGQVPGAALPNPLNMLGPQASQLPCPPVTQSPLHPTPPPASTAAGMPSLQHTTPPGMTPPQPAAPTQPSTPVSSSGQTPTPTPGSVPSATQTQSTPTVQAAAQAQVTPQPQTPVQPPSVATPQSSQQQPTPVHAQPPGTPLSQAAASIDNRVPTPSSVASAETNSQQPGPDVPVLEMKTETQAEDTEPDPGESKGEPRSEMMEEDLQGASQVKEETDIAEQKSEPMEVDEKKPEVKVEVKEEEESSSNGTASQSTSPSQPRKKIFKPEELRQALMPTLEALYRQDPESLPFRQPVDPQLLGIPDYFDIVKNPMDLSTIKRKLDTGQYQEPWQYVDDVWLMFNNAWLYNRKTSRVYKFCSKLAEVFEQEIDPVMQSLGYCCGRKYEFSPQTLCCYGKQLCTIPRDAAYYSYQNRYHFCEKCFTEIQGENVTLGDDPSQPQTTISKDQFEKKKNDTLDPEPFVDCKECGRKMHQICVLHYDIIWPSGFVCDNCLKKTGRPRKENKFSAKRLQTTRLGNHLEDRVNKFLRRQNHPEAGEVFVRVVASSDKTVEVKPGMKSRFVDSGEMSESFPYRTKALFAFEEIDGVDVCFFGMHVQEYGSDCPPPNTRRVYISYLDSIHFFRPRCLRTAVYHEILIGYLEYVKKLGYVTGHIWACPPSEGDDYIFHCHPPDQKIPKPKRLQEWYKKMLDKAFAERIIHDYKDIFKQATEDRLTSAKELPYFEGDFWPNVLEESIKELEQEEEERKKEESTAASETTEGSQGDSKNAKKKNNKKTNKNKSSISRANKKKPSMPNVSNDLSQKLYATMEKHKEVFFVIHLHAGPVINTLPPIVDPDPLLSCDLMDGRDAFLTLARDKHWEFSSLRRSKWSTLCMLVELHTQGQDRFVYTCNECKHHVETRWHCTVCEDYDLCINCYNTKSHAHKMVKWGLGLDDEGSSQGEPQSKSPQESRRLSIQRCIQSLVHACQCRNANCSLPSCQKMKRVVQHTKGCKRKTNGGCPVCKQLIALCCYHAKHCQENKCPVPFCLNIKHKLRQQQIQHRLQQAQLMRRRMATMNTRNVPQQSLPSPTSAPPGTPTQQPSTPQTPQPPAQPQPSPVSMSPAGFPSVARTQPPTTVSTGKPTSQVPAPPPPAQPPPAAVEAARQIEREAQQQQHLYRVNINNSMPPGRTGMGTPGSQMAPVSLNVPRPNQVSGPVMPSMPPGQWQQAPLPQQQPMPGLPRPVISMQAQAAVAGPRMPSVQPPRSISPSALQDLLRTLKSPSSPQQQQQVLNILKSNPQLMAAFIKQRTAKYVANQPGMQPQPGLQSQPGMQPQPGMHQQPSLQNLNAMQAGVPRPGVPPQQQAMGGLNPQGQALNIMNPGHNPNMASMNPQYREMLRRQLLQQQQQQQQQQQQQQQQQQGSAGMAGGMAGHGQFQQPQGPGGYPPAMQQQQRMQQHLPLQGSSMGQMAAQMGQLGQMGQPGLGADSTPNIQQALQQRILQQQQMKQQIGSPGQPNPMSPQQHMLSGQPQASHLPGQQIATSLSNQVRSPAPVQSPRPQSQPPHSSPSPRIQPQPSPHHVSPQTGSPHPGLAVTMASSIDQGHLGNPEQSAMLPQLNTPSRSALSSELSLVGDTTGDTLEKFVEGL
# Sequence of SWI/SNF-related matrix-associated actin-dependent regulator of chromatin subfamily A member 2 (P51531 whole entry, the tested form may be a part): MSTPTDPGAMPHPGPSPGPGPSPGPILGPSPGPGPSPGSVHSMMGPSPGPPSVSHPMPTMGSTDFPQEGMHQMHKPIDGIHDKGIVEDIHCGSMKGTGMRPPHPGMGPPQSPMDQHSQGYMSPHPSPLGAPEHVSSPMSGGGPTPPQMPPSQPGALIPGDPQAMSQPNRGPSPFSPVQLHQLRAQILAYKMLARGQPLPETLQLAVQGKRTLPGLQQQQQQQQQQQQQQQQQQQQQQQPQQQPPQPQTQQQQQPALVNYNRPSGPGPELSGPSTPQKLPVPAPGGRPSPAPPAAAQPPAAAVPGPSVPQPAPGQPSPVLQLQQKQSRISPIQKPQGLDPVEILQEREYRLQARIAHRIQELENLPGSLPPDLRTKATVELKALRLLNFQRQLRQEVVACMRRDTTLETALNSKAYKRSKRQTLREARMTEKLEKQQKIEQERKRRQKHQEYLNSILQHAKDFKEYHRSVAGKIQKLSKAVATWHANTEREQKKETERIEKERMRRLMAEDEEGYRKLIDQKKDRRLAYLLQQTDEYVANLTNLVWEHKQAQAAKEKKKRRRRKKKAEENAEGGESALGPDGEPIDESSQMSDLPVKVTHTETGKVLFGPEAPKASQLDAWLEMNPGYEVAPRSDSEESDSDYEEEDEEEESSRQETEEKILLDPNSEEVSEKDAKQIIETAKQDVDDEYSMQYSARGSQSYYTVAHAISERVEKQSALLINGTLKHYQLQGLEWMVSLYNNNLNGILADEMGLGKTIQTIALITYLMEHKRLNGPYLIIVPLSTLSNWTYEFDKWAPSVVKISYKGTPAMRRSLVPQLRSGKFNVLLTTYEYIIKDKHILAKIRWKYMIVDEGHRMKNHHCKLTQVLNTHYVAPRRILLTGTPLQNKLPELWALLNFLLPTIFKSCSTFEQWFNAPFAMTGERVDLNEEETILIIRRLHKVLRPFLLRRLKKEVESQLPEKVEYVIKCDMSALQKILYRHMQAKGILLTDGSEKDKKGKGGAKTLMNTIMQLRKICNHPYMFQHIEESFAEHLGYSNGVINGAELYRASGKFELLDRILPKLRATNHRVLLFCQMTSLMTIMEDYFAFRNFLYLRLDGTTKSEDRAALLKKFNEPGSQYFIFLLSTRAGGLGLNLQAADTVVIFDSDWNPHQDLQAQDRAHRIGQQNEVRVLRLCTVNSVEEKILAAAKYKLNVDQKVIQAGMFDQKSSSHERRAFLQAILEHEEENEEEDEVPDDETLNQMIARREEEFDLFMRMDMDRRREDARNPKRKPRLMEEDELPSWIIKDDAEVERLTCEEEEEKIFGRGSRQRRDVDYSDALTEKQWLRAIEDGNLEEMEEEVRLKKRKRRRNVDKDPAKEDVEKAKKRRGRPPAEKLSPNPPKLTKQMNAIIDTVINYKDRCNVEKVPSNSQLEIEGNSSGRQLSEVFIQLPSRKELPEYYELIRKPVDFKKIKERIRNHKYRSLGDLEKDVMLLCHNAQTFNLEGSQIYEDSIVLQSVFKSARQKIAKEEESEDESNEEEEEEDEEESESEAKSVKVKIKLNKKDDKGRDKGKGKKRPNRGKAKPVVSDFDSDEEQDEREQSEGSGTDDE
Compound,Kd [1] [µM],IC50 [2] [µM],EC50 (MM1.S) [µM],other results
Cc1cc(C)cc(Oc2cccc(-c3c(-c4ccc(F)cc4)nnn3C3CCNCC3)n2)c1,5,,,
Cc1cc(C)cc(Nc2cccc(-c3c(-c4ccc(F)cc4)nnn3C3CCNCC3)n2)c1,6.5,,,
CCCc1nnn(C2CCN(C(=N)N)CC2)c1-c1ccnc(Oc2cc(C)cc(C)c2)n1,,> 100,,
Cc1cc(C)cc(Nc2nccc(-c3c(-c4ccc(F)cc4)nnn3C3CCNCC3)n2)c1,0.0022,,,Selectivity ratio (Homo sapiens [3]): > 10000
Cc1cc(C)cc(Nc2cccc(-c3c(C)nnn3C3CCNCC3)n2)c1,,3.9,6.3,inhibition [4]: Active
Cc1cc(C)cc(Oc2nccc(-c3c(C4CCCC4)nnn3C3CCNCC3)n2)c1,,> 100,,
Cc1cc(C)cc(Nc2cccc(-c3c(C)nnn3C3CCN(C(=N)N)CC3)n2)c1,> 25,,> 50,Kd [5]: 1.2 µM; Kd [6]: 2.1 µM; Kd [7]: > 100 µM; Kd (CREB-binding protein): 78 µM
Cc1cc(C)cc(Oc2nccc(-c3c(-c4ccc(F)cc4)nnn3C3CCNCC3)n2)c1,0.12,> 100,,IC50 [8]: 27 µM
Cc1cc(C)cc(Oc2cccc(-c3c(C)nnn3C3CCNCC3)n2)c1,,,2.9,
Cc1cc(C)cc(Oc2cccc(-c3c(C)nnn3C3CCN(C(=N)N)CC3)n2)c1,> 200,,> 50,Kd [5]: 1.1 µM; Kd [6]: 0.94 µM; Kd [7]: > 100 µM; Kd (CREB-binding protein): > 100 µM; IC50 [8]: 1.7 µM; Ratio (Homo sapiens [9]): > 100; Ratio (Homo sapiens [10]): > 100
Cc1cc(C)cc(Oc2cncc(-c3c(C)nnn3C3CCN(C(=N)N)CC3)c2)c1,,> 100,,
Cc1cc(C)cc(Oc2nccc(-c3c(C(C)(C)C)nnn3C3CCNCC3)n2)c1,,> 100,,
Cc1cc(C)cc(Oc2nccc(-c3c(C4CCCCC4)nnn3C3CCNCC3)n2)c1,,> 100,,
Cc1cc(C)cc(Oc2nccc(-c3c(C)nnn3C3CCNCC3)n2)c1,,11,6.6,inhibition [4]: Active
Cc1cc(C)cc(Oc2nccc(-c3c(C)nnn3C3CCN(C(=N)N)CC3)n2)c1,,,> 50,
Cc1cc(C)cc(Oc2nccc(-c3c(C(C)C)nnn3C3CCN(C(=N)N)CC3)n2)c1,,> 100,,
